Our source for the inhibition of growth, solubility and logP values is ChEMBL document CHEMBL3865799, “Synthesis of a series of novel dihydroartemisinin monomers and dimers containing chalcone as a linker and their anticancer activity” (Eur J Med Chem, 2016).

Series [1] in a line: Cytotoxicity against human HepG2 cells assessed as cell growth inhibition at 50 uM after 48 hrs by MTT assay. The class given is functional. Particulars: HepG2, 48 h, read-out: GI. In a few lines: (§1)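 Adherent lines at 70–75% confluence, grown at 37 °C in 5% CO2 with 10% FCS. Exposed 48 h to compound in DMSO (vehicle <0.2% v/v). MTT dye added 3 h before termination; formazan dissolved in DMSO, OD 570 nm with 620 nm reference. Growth inhibition expressed as % of untreated; IC50 taken from the dose series.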
(In general: Formazan colour is commonly taken as a measure of viable cells.)

Series [2] in a line: Aqueous solubility of the compound at pH 7. The class given is physicochemical.
Series [3] is described as follows: Cytotoxicity against human LS180 cells assessed as cell growth inhibition at 50 uM after 48 hrs by MTT assay. The class given is functional. Particulars: LS180, 48 h, read-out: GI. The procedure, abridged: as §1
A short description of series [4]: Cytotoxicity against human PC3 cells assessed as cell growth inhibition at 30 uM after 48 hrs by MTT assay. The class given is functional. Particulars: PC-3, 48 h, read-out: GI. In a few lines:
as §1

Series [5] in a line: Cytotoxicity against human MIAPaCa2 cells assessed as cell growth inhibition at 30 uM after 48 hrs by MTT assay. It counts as functional. Particulars: MIA PaCa-2, 48 h, read-out: GI. The procedure, abridged: as §1
A short description of series [6]: Lipophilicity, log P of the compound. The class given is physicochemical. Particulars: octanol/water.
Series [7] in a line: Cytotoxicity against human HepG2 cells assessed as cell growth inhibition at 30 uM after 48 hrs by MTT assay. It counts as functional. Conditions: HepG2, 48 h, read-out: GI. In a few lines: as §1
Series [8] in a line: Cytotoxicity against human PC3 cells assessed as cell growth inhibition at 50 uM after 48 hrs by MTT assay. The class given is functional. Conditions: PC-3, 48 h, read-out: GI. In a few lines:
as §1

A short description of series [9]: Cytotoxicity against human MIAPaCa2 cells assessed as cell growth inhibition at 50 uM after 48 hrs by MTT assay. Particulars: MIA PaCa-2, 48 h, read-out: GI. It counts as functional. The procedure, abridged: as §1
Series [10] can be described thus: Cytotoxicity against human HL60 cells assessed as cell growth inhibition at 30 uM after 48 hrs by MTT assay. Conditions: HL-60, 48 h, read-out: GI. The class given is functional. In a few lines: (§2)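 HL-60 suspension cells, 1.5 × 10^4 per well, grown at 37 °C in 5% CO2 with 10% FCS. Treated 48 h with compound in DMSO (vehicle <0.2% v/v). MTT added 3 h before the end. Formazan dissolved in DMSO and read at 570 nm (reference 620 nm). % growth inhibition computed against untreated cells; IC50 taken from the concentration series.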

The nature of series [11]: Cytotoxicity against human HL60 cells assessed as cell growth inhibition at 50 uM after 48 hrs by MTT assay. Conditions: HL-60, 48 h, read-out: GI. It counts as functional. In a few lines: as §2
Series [12] is described as follows: Cytotoxicity against human LS180 cells assessed as cell growth inhibition at 30 uM after 48 hrs by MTT assay. The class given is functional. Conditions: LS180, 48 h, read-out: GI. The procedure, abridged:
as §1

Turning to `COc1ccc(C(=O)/C=C/c2ccc(OCCO[C@H]3O[C@@H]4O[C@@]5(C)CC[C@H]6[C@H](C)CC[C@@H]([C@H]3C)[C@@]46OO5)cc2)c(OC)c1`, the inhibition of growth at 50 µM in series [1] is 28.9%; in series [3] it was 74.1%; in [8] it was 49.8%; in series [9], 46.8%; in [11], 89.5%. The same molecule yielded a solubility in series [2] of less than 10 µg/mL. The inhibition of growth at 30 µM in series [4] worked out at 47.4%; in [5], 44.1%; in series [7], 27.3%; in series [10], 89.3%; in series [12], 63.3%. The logP in series [6] fell in the range of 5.34 to 7.45.
Consider `C[C@H]1[C@@H](OCCOc2cccc(C(=O)/C=C/c3cn(CCO[C@H]4O[C@@H]5O[C@@]6(C)CC[C@H]7[C@H](C)CC[C@@H]([C@H]4C)[C@@]57OO6)c4ccccc34)c2)O[C@@H]2O[C@@]3(C)CC[C@H]4[C@H](C)CC[C@@H]1[C@@]24OO3`, for which the inhibition of growth at 50 µM in [1] amounted to 28.7%; in series [3] it was 37.8%; in [8], 48.7%; in [9], 49.4%; in series [11], 83.2%. In series [2], this molecule yielded a solubility of less than 10 µg/mL. Moreover, the inhibition of growth at 30 µM in series [4] is 46.3%; in series [5], 47.1%; in series [7], 25.4%; in series [10] it was 81.5%; in series [12], 36.2%. In addition, the logP in series [6] is 5.34 to 7.45.
For `C[C@H]1[C@@H](OCCOc2ccc(/C=C/C(=O)c3ccc(Cl)s3)cc2)O[C@@H]2O[C@@]3(C)CC[C@H]4[C@H](C)CC[C@@H]1[C@@]24OO3`, the inhibition of growth at 50 µM in series [1] was found to be 25.2%; in series [3], 41.6%; in [8] it was 39.9%; in series [9], 59.7%; in [11], 92.1%. Moreover, in series [2], the solubility was less than 10 µg/mL. The inhibition of growth at 30 µM amounted to 37.4% in series [4]; 53.2% in series [5]; 21.1% in series [7]; 91.9% in series [10]; 39.5% in series [12]. This molecule also returned a log partition coefficient (logP) in series [6] of 5.34 to 7.45.
For the molecule `C[C@H]1[C@@H](OCCOc2ccc(/C=C/C(=O)c3ccccc3Cl)cc2)O[C@@H]2O[C@@]3(C)CC[C@H]4[C@H](C)CC[C@@H]1[C@@]24OO3`, the inhibition of growth at 50 µM came to 25.2% in series [1]; 57.5% in [3]; 56.1% in series [8]; 61.1% in [9]; 92.9% in [11]. The same molecule returned a solubility in [2] of less than 10 µg/mL. In addition, the inhibition of growth at 30 µM in series [4] was 52.4%; in series [5] it was 55.1%; in series [7], 23.8%; in [10], 91.8%; in [12], 56.7%. The same molecule returned a logP in series [6] of 5.34 to 7.45.
For `COc1ccc(/C=C/C(=O)c2ccc(OCCO[C@H]3O[C@@H]4O[C@@]5(C)CC[C@H]6[C@H](C)CC[C@@H]([C@H]3C)[C@@]46OO5)cc2)c(OC)c1`, the inhibition of growth at 50 µM in series [1] was determined as 25.1%; in series [3], 29.6%; in series [8], 46.9%; in series [9], 41.7%; in series [11], 85.7%. In series [2], the solubility is less than 10 µg/mL. In addition, the inhibition of growth at 30 µM in series [4] is 38.2%; in series [5], 24.8%; in [7], 18.2%; in series [10], 83.5%; in series [12] it was 27.5%. In [6], the logP was 5.34 to 7.45.
As to `COc1ccc(C(=O)/C=C/c2ccc(OCCO[C@H]3O[C@@H]4O[C@@]5(C)CC[C@H]6[C@H](C)CC[C@@H]([C@H]3C)[C@@]46OO5)cc2)cc1Cl`, the inhibition of growth at 50 µM in series [1] turned out to be 32.3%; in [3], 45.4%; in series [8], 42.7%; in [9], 52.2%; in [11], 93.8%. In series [2], this molecule registered a solubility of less than 10 µg/mL. Further, the inhibition of growth at 30 µM in [4] was found to be 40.3%; in series [5] it was 51.1%; in series [7], 26.7%; in series [10], 93.4%; in [12], 41.6%. In series [6], this molecule showed a lipophilicity (logP) of 5.34 to 7.45.
As for `C[C@@H]1CC[C@H]2[C@@H](C)C(=O)O[C@@H]3O[C@@]4(C)CC[C@@H]1[C@]32OO4` [ARTEMISININ], the inhibition of growth at 50 µM in [1] is 14.4%; in series [3] it was 18.5%; in series [8] it was 17.6%; in series [9], 18%; in series [11], 19.8%. For the same molecule, the inhibition of growth at 30 µM in series [4] was 16%; in [5], 13%; in [7] it was 10.5%; in series [10], 14.4%; in [12], 13.4%.
Take `C[C@H]1[C@@H](OCCOc2ccc(/C=C/C(=O)c3cccc(O)c3)cc2)O[C@@H]2O[C@@]3(C)CC[C@H]4[C@H](C)CC[C@@H]1[C@@]24OO3`: the inhibition of growth at 50 µM is 38.3% in [1]; 39.3% in [3]; 49.5% in series [8]; 51.1% in series [9]; 76.5% in series [11]. The molecule further displayed a solubility in [2] of less than 10 µg/mL. Besides, the inhibition of growth at 30 µM turned out to be 47.6% in [4]; 44.1% in series [5]; 33.6% in series [7]; 77.7% in series [10]; 31.1% in series [12]. Besides, the logP in series [6] was 5.34 to 7.45.
As to `C[C@H]1[C@@H](OCCOc2ccc(/C=C/C(=O)c3ccc(OCCO[C@H]4O[C@@H]5O[C@@]6(C)CC[C@H]7[C@H](C)CC[C@@H]([C@H]4C)[C@@]57OO6)cc3)cc2)O[C@@H]2O[C@@]3(C)CC[C@H]4[C@H](C)CC[C@@H]1[C@@]24OO3`, the inhibition of growth at 50 µM came out at 47.8% in series [1]; 49.5% in series [3]; 47.6% in [8]; 49.1% in series [9]; 87.9% in [11]. The molecule further had a solubility in series [2] of less than 10 µg/mL. Further, the inhibition of growth at 30 µM in series [4] turned out to be 44.2%; in series [5], 45.1%; in [7], 40.9%; in series [10], 85.6%; in series [12] it was 45.8%. The same molecule came in with a logP in series [6] of 5.34 to 7.45.

As usually defined, the solubility is how much of the substance goes into solution per volume. Read a high solubility as a readily soluble substance. By logP is commonly meant the decadic logarithm of the partition coefficient of the neutral form, usually between octanol and water.
